MrgX1 agonist = human MrgX1 receptor agonism, primary screen. MrgX1-HEK293 cells, Fluo-4 calcium fluorescence, agonist mode; stronger effect = higher value. B-score at 10 µM. actives 0.44% (n = 310,000). AID 588627;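 active = calcium response B-score plate-corrected fluorescence ratio at least 3 library SD, with starting fluorescence B-score inside 5 SD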
Target sequence (Q96LB2 whole entry, looked up): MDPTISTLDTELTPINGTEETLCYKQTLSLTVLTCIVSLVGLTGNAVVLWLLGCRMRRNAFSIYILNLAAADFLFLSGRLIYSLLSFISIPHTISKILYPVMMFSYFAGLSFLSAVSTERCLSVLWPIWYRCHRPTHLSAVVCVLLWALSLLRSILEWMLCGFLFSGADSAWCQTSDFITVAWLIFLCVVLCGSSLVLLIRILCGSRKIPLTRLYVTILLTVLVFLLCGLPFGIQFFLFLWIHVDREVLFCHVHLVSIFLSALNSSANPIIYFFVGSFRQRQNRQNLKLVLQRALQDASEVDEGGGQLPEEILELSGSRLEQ
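Assay system: MrgX1-expressing HEK293 cells / Amount: fifteen thousand cells per well / Doses: test compound in the initial addition of three / Timing: cells plated overnight, dye loaded 0.5 h 37 °C, 0.5 h room temperature / Technique: kinetic calcium dye fluorescence, Fluo-4 NW / Control set: positive and negative controls per plate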
RGS4 act = potentiators or activators of RGS4 | HEK293 M3R/inducible RGS4, carbachol calcium flux Fluo4; stronger effect = lower value | B-score at 10 µM | actives 0.92% (n = 310,000) | AID 463111;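 active = B-score of the integrated calcium signal more than 4 SD below the library mean, with starting fluorescence not abnormally high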;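 also: negative B-score means reduced calcium response which marks RGS4 activation or potentiation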
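System – HEK293 FlpIn-TREx cells, stable M3R, doxycycline-inducible RGS4 · Reagent – ECmax carbachol challenge · Times – compound preincubation 20 min at room temperature before agonist · Technique – Fluo4 fluorescence kinetic imaging of calcium · Measure – B score of integrated Fluo4 ratio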
RGS4 inh = human RGS4 inhibition | B-score at 10 µM | actives 0.45% (n = 310,000) | HEK293 M3R/RGS4 inducible, Fluo-4 calcium flux; stronger effect = higher value; triggered by carbachol at its EC20 | P49798;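 active = B-score, a plate-corrected calcium signal, over three deviations above library mean, with baseline fluorescence within five deviations of library mean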;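 also: RGS4 expression induced by doxycycline in cells with stable M3 receptor; B-score is computed from the integrated fluorescence ratio over baseline after carbachol; higher B-score means a larger calcium signal and so more RGS4 inhibition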
Target sequence (P49798 whole entry, looked up): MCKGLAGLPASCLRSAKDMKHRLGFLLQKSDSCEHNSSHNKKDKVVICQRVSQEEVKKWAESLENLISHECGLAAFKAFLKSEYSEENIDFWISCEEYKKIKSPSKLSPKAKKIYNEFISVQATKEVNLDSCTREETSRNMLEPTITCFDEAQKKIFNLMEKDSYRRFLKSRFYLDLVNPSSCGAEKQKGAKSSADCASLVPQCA
MrgX1 antagonist = blocks BAM8-22 activation of human MrgX1 receptor | Q96LB2 | MRGX1-HEK293 calcium flux, Fluo-4, BAM8-22 antagonism; stronger effect = lower value | B-score at 10 µM | actives 1.3% (n = 310,000);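 active = calcium-response B-score plate-corrected more than 3 library SD below zero, starting fluorescence within 5 deviations, no agonist response on first addition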;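 also: peak minus trough fluorescence over baseline after final BAM8-22 challenge near maximal dose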
MrgX1 allo act = allosterically activates human MrgX1 receptor signaling; MrgX1-HEK293, Fluo-4 calcium flux, FDSS; stronger effect = higher value; B-score at 10 µM; actives 0.63% (n = 310,000);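 active = plate-corrected calcium response at least 3 library SD above typical, normal starting fluorescence, not activating the receptor alone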;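 also: compound read alongside a low EC10 to EC30 dose of BAM8-22 agonist; peak minus trough fluorescence over baseline measured at the second addition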
MrgX1 antag conf = reconfirmed antagonist of human MrgX1 receptor signaling; shares compounds with MrgX1 antagonist; remaining BAM8-22 calcium response % of control (stronger effect = lower value), % at 10 µM; MrgX1-HEK293, BAM8-22 calcium flux, Fluo-4; stronger effect = lower value; actives 19% (n = 2,300);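 active = remaining agonist calcium response no higher than 100% minus 3 SD of agonist-only control wells, with starting fluorescence near control levels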;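 also: agonist BAM8-22 given at a near maximal EC90 to ECmax level; peak minus minimum fluorescence divided by baseline after agonist addition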
HEK293 Ca flux = activity in parental HEK293 cells lacking MrgX1. shares compounds with MrgX1 antagonist. Fluo-4 calcium fluorescence, FDSS. fluorescence ratio F(max-min)/F0 at 10 µM. actives 2% (n = 4,000). AID 624111;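 active = duplicate-averaged calcium fluorescence ratio at least three times the standard deviation of buffer wells, a nonspecific response in parental cells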
HEK293 Ca counter = activity in parental HEK293 cells without MrgX1. shares compounds with MrgX1 antagonist. AID 624114. actives 0.4% (n = 4,000). fluorescence ratio F(max-min)/F0 at 10 µM. parental HEK293 calcium flux, Fluo-4 fluorescence ratio; stronger effect = higher value;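 active = calcium fluorescence ratio, averaged over duplicates, at least 3 SD of the buffer-well ratio, meaning a nonspecific response in receptor-free cells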;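 also: untransfected parental HEK293 lacking MrgX1 used as counterscreen for MrgX1 allosteric activators; fluorescence change taken during the second addition on a kinetic imager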
HEK293 Ca cntr2 = activity in parental HEK293 cells lacking MrgX1 receptor; actives 8.7% (n = 4,000); fluorescence ratio F(max-min)/F0 at 10 µM; Fluo-4 calcium fluorescence (FDSS); stronger effect = higher value; shares compounds with MrgX1 antagonist;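 active = calcium fluorescence ratio at least three times the spread of buffer wells, meaning a non-specific response in parental cells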
Hits are given with their value; i = inactive; nt = no result shown. In the library only some 3.5% were active in any assay of this set; here they are far more common.

SMILES	MrgX1 agonist	RGS4 act	RGS4 inh	MrgX1 antagonist	MrgX1 allo act	MrgX1 antag conf	HEK293 Ca flux	HEK293 Ca counter	HEK293 Ca cntr2
COc1ccc(C2N(c3ccccc3)C(=S)N3CCCN23)cc1 (configuration not stated)	i	i	i	i	i	nt	nt	nt	nt
Cc1[nH]c2ccc(C(=O)OC(C)C(=O)NC3(C#N)CCCCC3)cc2c1C (configuration not stated)	i	i	i	-6	i	i	i	i	i
Cc1c(C(=O)O)sc2nc3n(c(=O)c12)CCCCC3	i	i	i	i	i	nt	nt	nt	nt
O=c1[nH]c2ccccc2nc1/C=C/c1ccc(Cl)cc1	i	i	i	i	i	nt	nt	nt	nt
CC(=O)c1cccc(OCc2cc(C(=O)N3CCSCC3)no2)c1	i	i	i	-9	i	i	i	i	i
CC(C)c1ccc(NC(=O)C2CC(=O)N(C(C)C)C2)cc1 (configuration not stated)	i	i	i	-9	i	i	i	i	i
Cc1n[nH]c(C)c1Cc1ccc(C(=O)O)cc1	i	i	i	i	i	nt	nt	nt	nt
CS/C(N)=N/C(=S)Nc1cccc(Cl)c1	i	i	i	-4.6	i	i	i	i	i
O=C1N(Cc2cccnc2)C[C@@H]2C[C@@H](c3ccc4nsnc4c3)N3CCC[C@@]123	i	i	i	i	i	nt	nt	nt	nt
Cc1nc2nc(NC(=O)c3ccco3)nn2c(C)c1Cl	i	i	i	i	i	nt	nt	nt	nt
Cc1ccccc1NC(=O)C(C)OC(=O)c1ccccc1C(=O)N(C)c1ccccc1 (configuration not stated)	i	i	i	-5.74	i	i	i	i	i
CN(C)C1=NCCN1CC1CCCCCC1	i	nt	nt	i	i	nt	nt	nt	nt
COC(=O)c1cccc(Nc2ncnc3sccc23)c1	i	i	i	-4.5	i	i	i	i	i
CCOc1ccc(NC(=O)CN2CCN(c3ccc(F)cc3)CC2)cc1	i	i	i	-5.5	i	i	i	i	i
COC(=O)c1[nH]c2ccc(C)cc2c1NS(=O)(=O)c1ccc(F)c(C)c1	i	i	i	-6.8	i	i	i	i	i
CC1(c2ccc(OC(F)F)cc2)NC(=O)N(CC(=O)Nc2ccc(F)cc2)C1=O (configuration not stated)	i	i	i	i	i	nt	nt	nt	nt
O=C(Cn1nc(C(F)(F)F)cc1C1CC1)Nc1ccccc1F	i	i	i	-5.1	i	i	i	i	i
CC1(C)C2CCC1(C)C(OCC[N+](C)(C)CC(=O)OC1CCCCC1)C2 (configuration not stated)	i	i	i	i	i	nt	nt	nt	nt
O=C1c2cccnc2C(Nc2ccc(Br)cc2Br)N1Cc1cccs1 (configuration not stated)	i	i	i	i	i	nt	nt	nt	nt
CC(/C=N\NC(=O)Cn1c(C)nc2ccccc21)=C\c1ccccc1	i	i	i	-11	i	i	i	i	i
CC(C)(C)c1cc(NCc2ccccn2)n2ncc(-c3ccccc3)c2n1	i	i	i	i	i	nt	nt	nt	nt
N#Cc1cc(-c2ccccc2)nnc1Sc1ccccc1	i	i	i	-4.9	i	79%	i	i	i
Cc1nn(-c2ccccc2)c2[nH]c(=O)c(CNCc3ccc4c(c3)OCO4)cc12	i	i	i	i	i	nt	nt	nt	nt
Cc1cccc(NS(=O)(=O)c2ccc(C(=O)NCC(c3ccccc3)N(C)C)cc2)c1C (configuration not stated)	i	i	i	-5.2	i	85%	i	i	i
COCC(C)n1c(C)cc(C(=O)CSc2nc3ccccc3c(=O)[nH]2)c1C (configuration not stated)	i	i	i	-7.7	i	i	i	i	i
SMILES	MrgX1 agonist	RGS4 act	RGS4 inh	MrgX1 antagonist	MrgX1 allo act	MrgX1 antag conf	HEK293 Ca flux	HEK293 Ca counter	HEK293 Ca cntr2
Cc1cccc(NC(=O)CNCC(=O)Nc2cccc(C)c2C)c1C	i	i	i	i	i	nt	nt	nt	nt
CC(C)c1ccc(-c2nc(N3CCCC3)nc3n[nH]c(N)c23)cc1	i	i	i	-5.36	i	i	i	i	i
CCN(C(=O)Cc1c(C(=O)O)n(C)c2ccccc12)c1ccc(F)cc1	i	i	i	-5	i	i	i	i	i
Cc1cc(-n2cnnn2)cc(C)c1S(=O)(=O)N(C)c1ccccc1	i	i	i	i	i	nt	nt	nt	nt
Cc1cc(C)cc(NC(=O)CSc2nc3[nH]ncc3c(=O)[nH]2)c1	i	i	i	-9.1	i	i	i	i	i
Cc1ccc(C(=O)OCc2nnc(-c3ccccc3)o2)cc1S(=O)(=O)N1CCOCC1	i	i	i	-4.59	i	82.8%	i	i	i
O=C(Nc1ccc2c(c1)CCC2)C1CCN(c2c3c(nc4ncnn24)CCC3)CC1	i	i	i	i	i	nt	nt	nt	nt
C=CCc1c(C)nc2c(C(=O)O)cnn2c1C	i	i	i	-4.6	i	i	i	i	i
NC(=O)CSc1nnc(Cc2ccc3c(c2)OCO3)n1C1CCCCC1	i	i	i	-4.6	i	i	i	i	55
O=C(NC1CCCC1)c1cc(-c2cccc(Cl)c2)on1	i	i	i	i	i	nt	nt	nt	nt
CCc1ccccc1OCC(=O)Nc1ccc(S(N)(=O)=O)cc1	i	i	i	i	i	nt	nt	nt	nt
CC(=O)Nc1ccc(S(=O)(=O)N2CCC3(CC2)OCCO3)cc1	i	i	i	i	i	nt	nt	nt	nt
Cc1ccc(C)c(-c2nnc(NC(=O)CCS(=O)(=O)c3ccc(F)cc3)o2)c1	i	i	i	-4.71	i	i	i	i	i
COc1ccc2c(c1)OC[C@H]1[C@H]2N2C(=O)c3cc(Br)ccc3NC(=O)[C@@]2(C)[C@H]1c1ccccc1	i	nt	nt	-7.6	i	79%	i	i	i
CCCCNC(=O)Oc1c(Br)cc2sc(=O)oc2c1Br	i	nt	nt	i	i	nt	nt	nt	nt
CCOc1ccc(OCC)c(NC(=O)Nc2ccc3c(c2)N(C)C(=O)CS3)c1	i	i	i	-6.3	i	80%	i	i	i
CC(=O)c1ccc(Nc2cc(C)nc3c(C)cccc23)cc1	i	i	i	i	i	nt	nt	nt	nt
CC1CN(c2ccccc2)c2nc3c(c(=O)[nH]c(=O)n3C)n2C1 (configuration not stated)	i	i	i	-6.7	i	i	i	i	i
COc1cccc(NC2=C(Cl)C(=O)OC2OC(=O)c2ccco2)c1 (configuration not stated)	i	i	i	i	i	nt	nt	nt	nt
